Three compounds from paper PMC5672994 (Molecular Imaging, 2017) can be followed below.

One series is described as follows: Lipophilicity. It is filed as physicochemical. The following applies: shake-flask.
Another series has as its system PSMA(+) LNCaP tumors. Kind of series: Small-animal PET imaging in mice bearing subcutaneous LNCaP tumors. Type of series: in vivo. The following applies: for absolute tumor uptake, fold lower in comparison to ^68Ga-1 / specificity of tumor accumulation: PET; for specificity of tumor accumulation: PSMA(+) LNCaP tumors, blocking with PMPA 20 nmol/mouse; for peak (maximum) kidney uptake / time of peak kidney uptake postadministration: dynamic PET kidney TAC; for peak tumor uptake: subcutaneous LNCaP tumor, iv. A digest of the protocol:
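Athymic Balb/c nude mice carried LNCaP xenografts (5.0 million cells sc, right shoulder, in Matrigel 1:1), imaged at ~200-300 mg. Dosing was by iv tail vein in PBS pH7.4: static 15.4-18.7 MBq (~0.56-0.68 nmol), dynamic ~28 MBq. Mice were under isoflurane. Dynamic scans ran 3500 s; static scans at 0.5, 1, 2 and 3 h. Decay-corrected VOI %ID/g was taken. Blocking used coinjected PMPA 20 nmol/mouse (n = 3).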

The next series in a line: Metabolism in vivo. Conditions: mice, 15 minutes after injection, HPLC. A digest of the protocol: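 Mice (n = 2/group) received 7.3-11.1 MBq (0.3-0.4 nmol) of ⁶⁸Ga-radiotracer in PBS by tail-vein injection and were killed at 15 min. Heparinized blood was spun at 1700 g for 5 min. Plasma was ultrafiltered (30 kDa cutoff, 9660 g, 10 min). Filtrate and protein fractions were gamma-counted, and filtrate aliquots were analysed by RP-HPLC for metabolites.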

Series [1] can be described thus: Stability of formulated radiotracer in saline or PBS. It is filed as physicochemical. Conditions: incubation in saline or PBS at 37°C for over 4 hours.

In the case of ^68Ga-DFO-pNCS-Bn-PSMA [^68Ga-7], the “LogD (n-octanol: PBS pH7.4)” value in “Lipophilicity” was −2.60 ± 0.02. For the same compound, the “absolute tumor uptake, fold lower in comparison to ^68Ga-1” value in the series with PSMA(+) LNCaP tumors (LNCaP tumor) is reported as approximately 2.5 fold. Moreover, in the series with PSMA(+) LNCaP tumors, the “specificity of tumor accumulation” value is “specific accumulation”, the “peak (maximum) kidney uptake” value was approximately 50 %ID/g and the “time of peak kidney uptake postadministration” value was approximately 1400 s. The “tumor-associated radioactivity after 3500 seconds” value in the series on PSMA(+) LNCaP tumors (dynamic PET, LNCaP tumor) amounted to 2.90 ± 0.46 %ID/g. Also, in the series on PSMA(+) LNCaP tumors (dynamic PET), the peak tumor uptake is 3.5-4.0 %ID/g. For the same compound, in the series with PSMA(+) LNCaP tumors (static PET, LNCaP tumor), the “tumor-associated activity retained for up to 3 hours” value was 2.5-3.5 %ID/g. Further, in the series “Metabolism in vivo”, the “radiotracer intact in soluble fraction of the blood pool” value was 100%. Further, the “stability with respect to changes in RCP” value in series [1] is reported as “stable”.

`O=C([O-])CN(CCN(CC(=O)[O-])Cc1cc(CCC(=O)NCCCCCC(=O)NCCCC[C@H](NC(=O)N[C@@H](CCC(=O)O)C(=O)O)C(=O)O)ccc1[O-])Cc1cc(CCC(=O)O)ccc1[O-].[68Ga+3].[OH3+]` [^68Ga-1, ^68Ga-HBED-CC-PSMA, reference compound]: the “LogD (n-octanol: PBS pH7.4)” value in the series “Lipophilicity” was −4.06 ± 0.10. Besides, in the series on PSMA(+) LNCaP tumors, the “peak (maximum) kidney uptake” value is recorded as “around 30 %ID/g” and the “time of peak kidney uptake postadministration” value is approximately 500 s. For the same compound, the “tumor-associated radioactivity after 3500 seconds” value with PSMA(+) LNCaP tumors (dynamic PET, LNCaP tumor) was more than 8.0 %ID/g.

Take ^68Ga-DFO-Nsucc-PSMA [^68Ga-4]: the “LogD (n-octanol: PBS pH7.4)” value in the series “Lipophilicity” is −3.24 ± 0.05. Besides, in the series with PSMA(+) LNCaP tumors (LNCaP tumor), the “absolute tumor uptake, fold lower in comparison to ^68Ga-1” value was approximately 10 fold. For the same compound, in the series on PSMA(+) LNCaP tumors, the “specificity of tumor accumulation” value was “specific accumulation”. In addition, the “time of peak tumor uptake postadministration” value in the series with PSMA(+) LNCaP tumors (dynamic PET, LNCaP tumor) fell in the range of 5 to 10 min. The peak tumor uptake with PSMA(+) LNCaP tumors (dynamic PET) was 3-4 %ID/g. The “absolute tumor uptake after 3 hours postadministration” value in the series with PSMA(+) LNCaP tumors (static PET, LNCaP tumor) is 0.8-1.2 %ID/g. Further, the “radiotracer intact in soluble fraction of the blood pool” value in “Metabolism in vivo” came to 100%. Moreover, the “stability with respect to changes in RCP” value in series [1] was “stable”.
